Assays:
[1] = target: Serine/threonine-protein kinase pim-2 (Homo sapiens) (UniProt Q9P1W9); assay: Inhibition of human PIM2 assessed as residual activity using RSRHSSYPAGT as substrate at 10 uM after 30 mins
[2] = system: PC-3; assay: Antiproliferative activity against human PC3 cells assessed as cell growth inhibition at 10 uM after 72 hrs by MTS assay; type: functional; settings: PC-3, 72 h, read-out: GI
How it was run: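 PC3 cells kept in RPMI 1640 plus 10% FCS (37 °C, 5% CO2) and plated at 2500 per well. Compound added 24 h later at 10 µM in DMSO (1% final), 72 h exposure, vehicle controls. MTS read at 490 nm; percent inhibition of proliferation.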

[3] = target: T1, Serine/threonine-protein kinase pim-1 (Homo sapiens, UniProt P11309); assay: Inhibition of human PIM1 using RSRHSSYPAGT as substrate after 30 mins
Target sequence in this assay (P11309 whole entry): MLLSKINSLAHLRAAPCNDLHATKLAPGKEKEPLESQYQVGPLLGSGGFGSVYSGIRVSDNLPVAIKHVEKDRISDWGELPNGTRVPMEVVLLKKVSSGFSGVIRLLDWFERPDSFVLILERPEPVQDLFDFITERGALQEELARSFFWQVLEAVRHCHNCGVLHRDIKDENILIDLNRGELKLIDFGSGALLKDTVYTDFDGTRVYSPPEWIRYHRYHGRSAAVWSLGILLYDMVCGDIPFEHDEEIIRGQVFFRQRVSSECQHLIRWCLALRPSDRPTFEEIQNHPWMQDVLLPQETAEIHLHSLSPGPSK

[4] = target: T1, Serine/threonine-protein kinase pim-1; assay: Inhibition of human PIM1 assessed as residual activity using RSRHSSYPAGT as substrate at 1 uM after 30 mins
Target sequence in this assay (P11309 whole entry, looked up): as the sequence (P11309 whole entry) above

[5] = target: Serine/threonine-protein kinase pim-2 (Homo sapiens) (UniProt Q9P1W9); assay: Inhibition of human PIM2 assessed as residual activity using RSRHSSYPAGT as substrate at 1 uM after 30 mins
[6] = target: T1, Serine/threonine-protein kinase pim-1; assay: Inhibition of human PIM1 assessed as residual activity using RSRHSSYPAGT as substrate at 10 uM after 30 mins
Target sequence in this assay (P11309 whole entry, looked up): as the sequence (P11309 whole entry) above

[7] = target: T2, Serine/threonine-protein kinase pim-3 (Homo sapiens, UniProt Q86V86); assay: Inhibition of human PIM3 assessed as residual activity using RSRHSSYPAGT as substrate at 1 uM after 30 mins
[8] = system: LNCaP; assay: Antiproliferative activity against human LNCAP cells assessed as cell growth inhibition at 10 uM after 72 hrs by MTS assay; type: functional; settings: read-out: GI
How it was run: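 LNCaP cells grown in RPMI 1640 with 10% FCS at 37 °C, 5% CO2, seeded at 5000 per well. After 24 h, compound in DMSO (1% final) added at 10 µM for 72 h; DMSO controls. Viable cells by MTS absorbance at 490 nm; percent proliferation inhibition.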

[9] = target: T2, Serine/threonine-protein kinase pim-3; assay: Inhibition of human PIM3 using RSRHSSYPAGT as substrate after 30 mins
[10] = target: T2, Serine/threonine-protein kinase pim-3; assay: Inhibition of human PIM3 assessed as residual activity using RSRHSSYPAGT as substrate at 10 uM after 30 mins
[11] = system: PC-3; assay: Antiproliferative activity against human PC3 cells assessed as cell growth inhibition after 72 hrs by MTS assay; type: functional, cell-based; settings: PC-3, 72 h

Serine/threonine-protein kinase pim-2 (Homo sapiens), sequence (Q9P1W9 whole entry, looked up): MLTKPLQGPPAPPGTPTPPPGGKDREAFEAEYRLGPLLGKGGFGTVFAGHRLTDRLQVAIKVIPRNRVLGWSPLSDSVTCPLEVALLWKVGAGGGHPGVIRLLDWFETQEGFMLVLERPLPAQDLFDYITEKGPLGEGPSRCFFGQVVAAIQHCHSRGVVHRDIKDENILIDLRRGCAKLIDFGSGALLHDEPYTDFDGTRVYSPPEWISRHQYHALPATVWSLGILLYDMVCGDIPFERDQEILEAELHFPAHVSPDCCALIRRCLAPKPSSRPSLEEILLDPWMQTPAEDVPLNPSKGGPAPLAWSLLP

Row | Compound | Activity [1] | inhibition of growth at 10 µM [2] | IC50 [3] | Activity [4] | Activity [5] | Activity [6] | Activity [7] | inhibition of growth at 10 µM [8] | IC50 [9] | Activity [10] | IC50 [11]
1 | Nc1cc2[nH]ncc2c2c1[nH]c1ccc(Cl)cc12 | 34% | 45% | 1100 nM | 45% | 107% | 8% | 28% | 27% | 110 nM | 7% | –
2 | COc1ccc2[nH]c3c(N)cc4[nH]ncc4c3c2c1 | 54% | 46% | – | 70% | 123% | 23% | 51% | 39% | – | 16% | –
3 | COc1ccc2[nH]c3c([N+](=O)[O-])cc4n[nH]cc4c3c2c1 | – | – | 150 nM | – | – | – | – | – | 110 nM | – | –
4 | O=[N+]([O-])c1cc2[nH]ncc2c2c1[nH]c1ccc(Cl)cc12 | 54% | 50% | 200 nM | 48% | 57% | 39% | 26% | 0% | 230 nM | 19% | –
5 | O=[N+]([O-])c1cc2[nH]ncc2c2c1[nH]c1ccccc12 | 38% | 85% | – | 14% | 49% | 15% | 28% | 38% | – | 17% | 3000 nM
6 | O=[N+]([O-])c1cc2cn[nH]c2c2c1[nH]c1ccc(Cl)cc12 | 93% | 51% | – | 69% | 90% | 60% | 50% | 28% | 90 nM | 38% | –
7 | O=[N+]([O-])c1cc2c[nH]nc2c2c1[nH]c1ccccc12 | – | – | 400 nM | – | – | – | – | – | 210 nM | – | –
8 | COc1ccc2[nH]c3c([N+](=O)[O-])cc4[nH]ncc4c3c2c1 | 35% | 74% | – | 29% | 54% | 13% | 21% | 27% | – | 11% | 2300 nM
9 | Nc1cc2cn[nH]c2c2c1[nH]c1ccccc12 | 78% | 31% | – | 98% | 116% | 54% | 63% | 28% | – | 20% | –
10 | COc1ccc2[nH]c3c(N)cc4cn[nH]c4c3c2c1 | 70% | 28% | – | 93% | 120% | 43% | 46% | 8% | 700 nM | 14% | –
11 | COc1ccc2[nH]c3c([N+](=O)[O-])cc4cn[nH]c4c3c2c1 | 72% | 29% | – | 41% | 77% | 39% | 28% | 19% | – | 23% | –
12 | O=[N+]([O-])c1cc2cn[nH]c2c2c1[nH]c1ccccc12 | 46% | 59% | – | 44% | 76% | 26% | 22% | 45% | – | 16% | –
13 | Nc1cc2cn[nH]c2c2c1[nH]c1ccc(Cl)cc12 | 79% | 43% | – | 85% | 115% | 29% | 55% | 35% | – | 14% | –
14 | COc1ccc2[nH]c3c([N+](=O)[O-])cc4c[nH]nc4c3c2c1 | – | – | 220 nM | – | – | – | – | – | 110 nM | – | –
15 | Nc1cc2[nH]ncc2c2c1[nH]c1ccccc12 | 71% | 56% | – | 61% | 96% | 16% | 66% | 56% | – | 20% | –
16 | COc1ccc2[nH]c3c(N)cc4n[nH]cc4c3c2c1 | – | – | – | – | – | – | – | – | 600 nM | – | –
17 | O=[N+]([O-])c1cc2n[nH]cc2c2c1[nH]c1ccccc12 | – | – | 40 nM | – | – | – | – | – | 100 nM | – | –
